Assay results: ChEMBL document CHEMBL4304816, “A Novel Biphenyl-based Chemotype of Retinoid X Receptor Ligands Enables Subtype and Heterodimer Preferences” (ACS Med Chem Lett, 2019)
Active and inactive are the calls of the source. No cut-off for these calls is given here.

Columns and labels:
Type in all cases: cell-based
[1] = target: T1, Retinoic acid receptor RXR-alpha (Homo sapiens, UniProt P19793); test: Agonist activity at Gal4-LBD fused RXRalpha (unknown origin) expressed in HEK293T cells after 14 to 16 hrs by dual-Glo luciferase assay
T1 sequence (P19793 whole entry): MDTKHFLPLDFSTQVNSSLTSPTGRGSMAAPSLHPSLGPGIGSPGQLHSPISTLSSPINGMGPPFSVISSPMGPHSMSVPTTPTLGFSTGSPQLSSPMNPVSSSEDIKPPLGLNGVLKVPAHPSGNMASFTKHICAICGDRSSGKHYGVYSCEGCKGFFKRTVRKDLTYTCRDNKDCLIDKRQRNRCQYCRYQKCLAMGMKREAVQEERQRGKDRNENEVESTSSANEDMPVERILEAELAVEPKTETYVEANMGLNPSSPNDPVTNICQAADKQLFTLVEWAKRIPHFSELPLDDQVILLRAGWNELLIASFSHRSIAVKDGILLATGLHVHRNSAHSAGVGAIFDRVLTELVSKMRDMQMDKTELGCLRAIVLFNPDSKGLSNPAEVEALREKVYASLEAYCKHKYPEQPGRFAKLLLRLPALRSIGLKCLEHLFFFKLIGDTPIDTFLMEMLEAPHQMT
Summary of the method: (§1)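 Gal4-hybrid RXRα/β/γ reporter gene assays in HEK293T cells. Fold activation is the maximal fold activation versus 0.1% DMSO.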

[2] = target: T2, Retinoic acid receptor RXR-beta (Homo sapiens, UniProt P28702); test: Agonist activity at Gal4-LBD fused RXRbeta (unknown origin) expressed in HEK293T cells after 14 to 16 hrs by dual-Glo luciferase assay; summary of the method: as §1
T2 sequence (P28702 whole entry): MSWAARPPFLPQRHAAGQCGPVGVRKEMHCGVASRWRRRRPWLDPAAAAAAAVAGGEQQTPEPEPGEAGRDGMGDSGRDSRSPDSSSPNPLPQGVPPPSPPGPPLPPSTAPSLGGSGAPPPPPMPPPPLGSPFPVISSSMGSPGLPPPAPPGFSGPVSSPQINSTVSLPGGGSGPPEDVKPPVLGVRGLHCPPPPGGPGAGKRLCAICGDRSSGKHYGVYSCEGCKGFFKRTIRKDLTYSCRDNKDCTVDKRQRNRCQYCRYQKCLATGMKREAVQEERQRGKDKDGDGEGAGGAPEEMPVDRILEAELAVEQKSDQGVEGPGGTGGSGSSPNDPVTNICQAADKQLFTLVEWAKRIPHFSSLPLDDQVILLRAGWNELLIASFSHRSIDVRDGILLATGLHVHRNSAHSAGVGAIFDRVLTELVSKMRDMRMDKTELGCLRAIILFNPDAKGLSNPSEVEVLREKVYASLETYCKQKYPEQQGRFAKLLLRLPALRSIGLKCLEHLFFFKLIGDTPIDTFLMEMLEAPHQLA

[3] = target: T3, Retinoic acid receptor RXR-gamma (Homo sapiens) (UniProt P48443); test: Agonist activity at Gal4-LBD fused RXRgamma (unknown origin) expressed in HEK293T cells at 30 uM after 14 to 16 hrs by dual-Glo luciferase assay
T3 sequence (whole entry): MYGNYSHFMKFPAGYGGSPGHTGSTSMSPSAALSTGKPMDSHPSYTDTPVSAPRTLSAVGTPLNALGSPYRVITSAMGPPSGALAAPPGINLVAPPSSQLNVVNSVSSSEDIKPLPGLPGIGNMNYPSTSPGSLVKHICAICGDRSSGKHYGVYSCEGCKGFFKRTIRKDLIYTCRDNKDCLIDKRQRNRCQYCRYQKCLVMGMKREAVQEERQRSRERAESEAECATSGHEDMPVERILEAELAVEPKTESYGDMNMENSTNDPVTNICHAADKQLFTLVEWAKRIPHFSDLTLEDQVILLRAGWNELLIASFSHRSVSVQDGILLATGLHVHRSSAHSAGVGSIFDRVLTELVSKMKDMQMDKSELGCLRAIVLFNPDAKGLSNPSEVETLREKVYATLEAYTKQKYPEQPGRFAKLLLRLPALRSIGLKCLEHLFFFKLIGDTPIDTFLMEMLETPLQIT

[4] = Agonist activity at full-length human RXR/LXR expressed in HEK293T cells at 20 uM after 14 to 16 hrs by dual-glo luciferase reporter gene assay relative to untreated control; details: HEK-293T, read-out: Activity
Summary of the method: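 RXR:LXR or RXR:PPARγ heterodimer reporter assay with test compound alone. Activation expressed relative to 0.1% DMSO vehicle. Three independent experiments, each in duplicate; mean reported.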

[5] = species on record: Homo sapiens; test: Agonist activity at full-length human PPARgamma/RXR expressed in HEK293T cells at 20 uM after 14 to 16 hrs by dual-glo luciferase reporter gene assay relative to untreated control
Summary of the method: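 RXR:PPARγ heterodimer reporter assay in HEK293T cells with test compound alone. Mean relative activation is taken versus 0.1% DMSO, from three independent experiments each run in duplicate.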

[6] = Agonist activity at full-length human RXR/LXR expressed in HEK293T cells at 20 uM after 14 to 16 hrs in presence of 1 uM T0901317 by dual-glo luciferase reporter gene assay relative to T0901317; details: HEK-293T, read-out: Activity
Summary of the method: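 Synergy format: the test compound was co-applied with the partner-receptor reference agonist at 1 μM, either T0901317 (RXR:LXR) or rosiglitazone (RXR:PPARγ). Relative synergistic activation was derived from three independent experiments, each in duplicate; mean reported.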

[7] = species on record: Homo sapiens; test: Agonist activity at full-length human PPARgamma/RXR expressed in HEK293T cells at 20 uM after 14 to 16 hrs in presence of 1 uM rosiglitazone by dual-glo luciferase reporter gene assay relative to rosiglitazone
Summary of the method: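 RXR:PPARγ heterodimer reporter assay run with reference PPARγ agonist rosiglitazone (1 μM) co-applied. Read-out is mean relative synergistic activation, from three independent experiments each run in duplicate.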

[8] = target: T4, Retinoic acid receptor RXR-beta (Homo sapiens) (UniProt P28702); test: Agonist activity at Gal4-LBD fused RXRbeta (unknown origin) expressed in HEK293T cells at 30 uM after 14 to 16 hrs by dual-Glo luciferase assay
T4 sequence (whole entry): T2 sequence (P28702 whole entry)

[9] = target: T5, Retinoic acid receptor RXR-alpha (Homo sapiens) (UniProt P19793); test: Agonist activity at Gal4-LBD fused RXRalpha (unknown origin) expressed in HEK293T cells assessed as fold activation after 14 to 16 hrs by dual-Glo luciferase assay relative to untreated control; summary of the method: as §1
T5 sequence (whole entry): T1 sequence (P19793 whole entry)

[10] = target: T4, Retinoic acid receptor RXR-beta (Homo sapiens); test: Agonist activity at Gal4-LBD fused RXRbeta (unknown origin) expressed in HEK293T cells assessed as fold activation after 14 to 16 hrs by dual-Glo luciferase assay relative to untreated control; summary of the method: as §1
[11] = target: T3, Retinoic acid receptor RXR-gamma (Homo sapiens); test: Agonist activity at Gal4-LBD fused RXRgamma (unknown origin) expressed in HEK293T cells at 20 uM after 14 to 16 hrs by dual-Glo luciferase assay
[12] = target: T6, Retinoic acid receptor RXR-gamma (Homo sapiens, UniProt P48443); test: Agonist activity at Gal4-LBD fused RXRgamma (unknown origin) expressed in HEK293T cells after 14 to 16 hrs by dual-Glo luciferase assay; summary of the method: as §1
T6 sequence (P48443 whole entry): T3 sequence (whole entry)

[13] = target: T5, Retinoic acid receptor RXR-alpha (Homo sapiens); test: Agonist activity at Gal4-LBD fused RXRalpha (unknown origin) expressed in HEK293T cells assessed as fold activation at 20 uM after 14 to 16 hrs by dual-Glo luciferase assay relative to untreated control; summary of the method: as §1
[14] = target: T4, Retinoic acid receptor RXR-beta (Homo sapiens); test: Agonist activity at Gal4-LBD fused RXRbeta (unknown origin) expressed in HEK293T cells assessed as fold activation at 20 uM after 14 to 16 hrs by dual-Glo luciferase assay relative to untreated control; summary of the method: as §1
[15] = target: T3, Retinoic acid receptor RXR-gamma (Homo sapiens); test: Agonist activity at Gal4-LBD fused RXRgamma (unknown origin) expressed in HEK293T cells assessed as fold activation at 20 uM after 14 to 16 hrs by dual-Glo luciferase assay relative to untreated control; summary of the method: as §1
[16] = target: T5, Retinoic acid receptor RXR-alpha (Homo sapiens); test: Agonist activity at Gal4-LBD fused RXRalpha (unknown origin) expressed in HEK293T cells at 30 uM after 14 to 16 hrs by dual-Glo luciferase assay
[17] = target: T3, Retinoic acid receptor RXR-gamma (Homo sapiens); test: Agonist activity at Gal4-LBD fused RXRgamma (unknown origin) expressed in HEK293T cells at 10 uM after 14 to 16 hrs by dual-Glo luciferase assay
[18] = target: T3, Retinoic acid receptor RXR-gamma (Homo sapiens); test: Agonist activity at Gal4-LBD fused RXRgamma (unknown origin) expressed in HEK293T cells assessed as fold activation after 14 to 16 hrs by dual-Glo luciferase assay relative to untreated control; summary of the method: as §1

SMILES	EC50 [1]	EC50 [2]	Activity [3]	Activity [8]	fold change (FC) [9]	fold change (FC) [10]	further results
Cc1cc(-c2cc(C(F)(F)F)cc(C(F)(F)F)c2)ccc1C(=O)O	9.1 µM	8.9 µM	inactive	–	–	–	activity at 20 µM [4]: 71%; Activity [5]: 84%; activity at 20 µM [6]: 71%; Activity [7]: 46%
COc1cc(OC)cc(-c2ccc(C(=O)O)cc2)c1	25.4 µM	–	inactive	inactive	4.8	–	–
CC(C)(C)c1cccc(-c2ccc(C(=O)O)cc2)c1	18 µM	12.8 µM	–	–	19	35	Activity [11]: inactive
O=C(O)c1ccc(-c2cc(Cl)cc(Cl)c2)cc1	9.3 µM	13 µM	–	–	38	68	EC50 [12]: > 30 µM; fold change (FC) [13]: 33; fold change (FC) [14]: 60; fold change (FC) [15]: 3
O=C(O)c1ccc(-c2ccccc2)cc1	–	–	inactive	inactive	–	–	Activity [16]: inactive
Cc1cccc(-c2ccc(C(=O)O)cc2)c1	–	–	inactive	inactive	–	–	Activity [16]: inactive
Cc1cc(-c2cc(C(C)(C)C)cc(C(C)(C)C)c2)ccc1CC(=O)O	3.5 µM	7 µM	–	–	3.5	28	Activity [17]: inactive
CC(C)(C)c1cc(-c2ccc(CCC(=O)O)cc2)cc(C(C)(C)C)c1	1.5 µM	2.1 µM	–	–	21	94	EC50 [12]: 5 µM; fold change (FC) [18]: 17
CC(C)Oc1cccc(-c2ccc(C(=O)O)cc2)c1	10.6 µM	13.4 µM	–	–	18	19	Activity [11]: inactive
